Screening results as filed in PubChem.
Yeast life ext: compounds extending yeast replicative lifespan, primary screen, S. cerevisiae, OD615. inhibition of the nicotinamide effect, % at 10 µM. S. cerevisiae growth with nicotinamide; deaD strain in restrictive glucose medium. 0.68% of 130,000 active;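 active = inhibition above a set limit, placed 3 SD over the median of all compounds, cut at about 26% in these data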
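Assay system: DeaD-strain S. cerevisiae. Medium: CSMM-D glucose medium, restrictive. Reagent: nicotinamide, 1.5 mM, co-present with compound. Compound: 10 µM single point, 0.25% DMSO. Schedule: culture preincubation 4 h, compound exposure 48 h, both 30 °C. Detection: absorbance at 615 nm.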
Arbovirus inh: antivirals against arbovirus infection, primary screen, cell-based, full library, 10K replicate subset; arbovirus infection cell-based antiviral screen; inhibition, % at 10 µM; 0.37% of 200,000 active; AID 1251, 2008; in the data active = inhibition above about 30%
BB579 growth dn: growth inhibitors of yeast BB579 in restrictive medium, primary screen, yeast lifespan-shortening project, S. cerevisiae. inhibition, % at 10 µM. 0.51% of 140,000 active. AID 804, 2007. OD615, 48 h;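 active = inhibition above a set limit, 3 SD over the mean compound inhibition, cut at about 44% in these data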
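System: Saccharomyces cerevisiae DeaD strain BB579, replicative lifespan model yeast. Buffer or medium: restrictive glucose-based CSMM-D medium. Doses: one dose, 10 µM compound with 0.25% DMSO. Timing: 4 h preincubation and 48 h exposure at 30 °C. Detection: turbidity as optical density at 615 nm. Benchmarks: amphotericin B 10 µg/mL, positive.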
Efa HMGR inh: inhibitors of E. faecalis class II HMGR, primary screen, biochemical, Enterococcus faecalis; HMG-CoA reductase (Enterococcus faecalis, mvaE); purified E. faecalis HMGR, NADPH absorbance 340 nm kinetic; inhibition, % at 10 µM; 0.41% of 190,000 active;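 active = inhibition above a set limit, the median over all tested compounds plus 3 SD, cut at about 9.5% in these data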;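 also: enzyme runs in reverse so mevalonate oxidation gives rising NADPH absorbance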
Rad51 HR inh: human RAD51 strand exchange inhibitors, primary screen, biochemical, fluorescence. 0.085% of 200,000 active. hRad51 DNA strand exchange, fluorescence dequenching. inhibition, % at 10 µM. DNA repair protein RAD51 homolog 1 (Homo sapiens), Q06609;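 active = inhibition above 40% at the single screening dose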
Target sequence (Q06609 whole entry, looked up): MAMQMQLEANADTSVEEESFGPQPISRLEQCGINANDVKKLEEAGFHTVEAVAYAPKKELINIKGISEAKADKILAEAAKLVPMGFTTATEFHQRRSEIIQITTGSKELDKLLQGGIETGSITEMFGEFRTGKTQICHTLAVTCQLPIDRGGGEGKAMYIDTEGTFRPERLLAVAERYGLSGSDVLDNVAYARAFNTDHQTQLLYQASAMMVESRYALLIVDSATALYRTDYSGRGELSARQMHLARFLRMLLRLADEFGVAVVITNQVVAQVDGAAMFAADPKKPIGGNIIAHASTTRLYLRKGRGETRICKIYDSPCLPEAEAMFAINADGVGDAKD
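Read-out basis: percent inhibition relative to plate controls and blanks / Assay system: human Rad51 nucleoprotein filaments preassembled on unlabelled ssDNA / Timing: filaments 15 min 37 °C, then compound 30 min / Control set: per-plate controls and blanks / Technique: fluorescence dequenching at 485/520 nm / Compound: 10 µM final, single point / Also added: Fluorescein- and BHQ1-tagged 47-mer duplex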
Measles CPE: compounds protecting cells from measles virus cytopathic effect, primary screen, measles RdRp inhibitor project, single point, MLSMR library, absorbance; Measles virus-infected cells, CPE protection; protection (pct of control), % at 4 µM; 1.5% of 140,000 active; in the data active = protection mostly above about 24%, no sharp cut-off; inactive = mostly below about 26%
Numbers stand for hits; i = inactive; nt = no result given. The list is not random: actives were taken first. Their share in the collection is about 2.4%.

SMILES	Yeast life ext	Arbovirus inh	BB579 growth dn	Efa HMGR inh	Rad51 HR inh	Measles CPE
CCCn1c(C)cc(C(=O)COc2ncnc3sccc23)c1C	49	i	i	i	i	i
CCOC(=O)c1ccc(-c2ccc(C3Nc4ccccc4C(=O)N3O)o2)cc1 (configuration not stated)	i	i	i	i	i	i
O=C(Nc1ccccc1OC(=O)c1ccc(Cl)cc1)c1ccc(Cl)cc1	i	i	i	i	i	79.4
CC(C)Cn1cc(C(=O)N2CCOCC2)c2c3ccccc3n(C)c2c1=O	i	i	i	i	i	40
O=C(NC1CCCCCC1)C1CCN(c2nc3ccccc3o2)CC1	i	i	i	i	nt	32.3
COc1cc(Cn2c(=O)oc3ccc(C)cc32)ccc1OC(C)C	nt	i	i	14.2	i	i
CC(C)Cn1c(SCC(=O)NCc2ccc(Cl)cc2)nnc1-c1cccc(S(=O)(=O)N2CCOCC2)c1	i	i	i	i	i	i
Cn1cnnc1SCC(=O)Nc1sc2c(c1C#N)CCCCC2	i	i	i	i	i	32.1
Oc1c(Br)cc(C2N=C(c3ccccc3)NO2)cc1Br (configuration not stated)	i	33	i	i	i	i
CCCCC(=O)Nc1ccc(Br)cc1C(=O)O	i	i	i	i	i	55
Cc1ccc(-n2nc3ccc(NC(=O)/C=C/c4ccco4)cc3n2)cc1	i	i	i	i	i	i
COc1ccccc1C(=O)C1CCCN(C(=O)c2ccccn2)C1 (configuration not stated)	nt	i	nt	i	nt	nt
CC(C)OC(=O)c1cccnc1SCc1cc(=O)n2ccccc2n1	i	i	i	i	i	i
CC1CCN(C(=O)CCNC(=O)Cn2cnc3sc4c(c3c2=O)CCCC4)CC1	i	i	i	i	i	i
Cc1nc2ncnn2c(C)c1CCC(=O)NCCc1ccccc1	i	i	i	i	i	100
CC(C)(C)C1=CC(=O)C(=O)C(C(C)(C)C)=C1	40	i	i	i	i	i
CCc1c(C)sc(NC(=O)c2ccco2)c1C(=O)N1CCCCC1	i	i	i	i	i	38
COc1cc(OC)cc(-c2nnc(SCC(=O)N3CCCc4ccccc43)o2)c1	i	i	i	i	nt	35.4
COc1cc(COCC(O)CN2CCOCC2)cc(OC)c1OC (configuration not stated)	i	i	i	i	i	32
Cn1cc(S(=O)(=O)Nc2ccc(Br)cc2F)c(=O)n(C)c1=O	i	i	i	i	i	61
COc1ccc(OC)c(-c2cc(C(=O)N3CCN(c4ncccn4)CC3)c3ccccc3n2)c1	i	i	i	i	i	i
NS(=O)(=O)c1ccc(NC(=O)COC(=O)COc2ccc(Cl)cc2)cc1	nt	i	nt	i	i	nt
O=C(O)CCCCCn1c(SCC(=O)c2ccc(O)c(O)c2)nc2ccsc2c1=O	i	i	i	13	nt	i
COc1cccc(N=Cc2ccc(O)cc2O)c1	i	i	i	i	nt	35
Oc1c(Cl)cc(Cl)cc1C=Nc1ccccc1N1CCCC1	28	i	i	i	i	i
SMILES	Yeast life ext	Arbovirus inh	BB579 growth dn	Efa HMGR inh	Rad51 HR inh	Measles CPE
CC1=CC(C)[C@H](/C=N/n2c(=O)[nH]c3c([nH]c4ccc(C)cc43)c2=O)C(C)C1 (some centres not stated)	nt	i	nt	i	i	nt
O=C(/C=C/c1ccccc1)N/C(=C/c1ccccc1)C(=O)NCCCO	i	i	i	i	i	i
CCNCCNC(=O)c1c(O)c2cccc3c2n(c1=O)CCC3	70	i	i	i	i	i
CCN(CC(=O)NCCc1ccccc1)S(=O)(=O)c1ccc(Br)cc1	i	i	i	i	i	i
COc1ccc(C2=Nn3c(nnc3-c3cccnc3)SC2)cc1OC	nt	nt	nt	nt	i	nt
CC(C)C(=O)Nc1ccc(S(=O)(=O)Nc2nccc(/C=C/c3ccccc3)n2)cc1	i	i	i	i	i	i
Nc1ncc(-n2cncn2)c(-c2ccc(Cl)cc2)n1	nt	i	nt	i	i	nt
COP(=O)(OC)c1nc(-c2ccccc2)oc1NCc1ccccc1	i	i	i	i	i	i
CCC(C)c1ccc(NC(=S)NCc2cccnc2)cc1 (configuration not stated)	i	i	i	i	i	i
